Rows were chosen to be rich in hits. Some 4.2% of all compounds tested hit in one or more screens of this group.
TAAR1 ag = human TAAR1 agonists, primary screen, Fluo-8 calcium fluorescence, CHO RD-HGA16 cells; Trace amine-associated receptor 1 (Homo sapiens), Q96RJ0; vehicle wells 0%, saturating PEA agonist 100%; 0.99% of 360,000 active; AID 624467, 2012; activation, % at 3 µM;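 active = activation above the mean activation of all test compounds in the run plus 3 SD, cut at about 38% in these data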
Target sequence (Q96RJ0 whole entry, looked up): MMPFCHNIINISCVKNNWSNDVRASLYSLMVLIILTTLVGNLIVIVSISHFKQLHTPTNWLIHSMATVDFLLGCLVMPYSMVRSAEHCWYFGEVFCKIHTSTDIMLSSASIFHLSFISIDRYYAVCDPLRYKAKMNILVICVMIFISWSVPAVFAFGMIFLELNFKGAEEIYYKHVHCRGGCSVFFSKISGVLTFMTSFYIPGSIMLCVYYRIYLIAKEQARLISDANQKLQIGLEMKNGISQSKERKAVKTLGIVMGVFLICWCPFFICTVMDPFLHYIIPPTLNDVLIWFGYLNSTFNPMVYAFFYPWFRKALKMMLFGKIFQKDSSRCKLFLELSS
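Signal – calcium-sensitive Fluo-8 signal, excitation 470-495, emission 515-575 nm · System – RD-HGA16 (CHO) cells co-expressing Gα16 and hTAAR1 · Incubation – 17-24 h seeding, 75 min 37 °C dye, 30 min RT · Compound dosing – 3 µM single concentration · Repeats – no replicates (n 1)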
CHO parental Ca = ATP-evoked calcium signal inhibitors, parental CHO, primary screen, counter-screen for OX1R antagonist project, cell-based, fluorescence, Fluo-8 calcium dye | 0.63% of 330,000 active | inhibition, % at 5.6 µM | parental CHO-K1, ATP-induced calcium, Fluo-8 fluorescence;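 active = inhibition above that plate's mean sample inhibition plus 3 SD, cut at about 26% in these data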;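 note: 0% = ATP-challenged DMSO wells and 100% = DMSO wells without ATP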
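Material: Parental CHO cells | Reagent: ATP | Compound dosing: Single nominal dose of 5.6 µM per compound | Detection: Intracellular calcium via Fluo-8 no-wash fluorescent dye | Read-out: % inhibition of ATP-induced calcium mobilization | Benchmarks: Low control ATP plus DMSO, high control DMSO only | Replicates: Singlicate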
OX1R antag-1 = antagonists of human orexin 1 receptor (OX1R); AID 485270, 2010; 1.8% of 330,000 active; OX1R-expressing cells, FRET antagonist read-out; inhibition, % at 6.6 µM; in the data active = inhibition mostly above about 38%, no sharp cut-off; inactive = mostly below about 40%;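 note: 0% = agonist challenge alone and 100% = reference antagonist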
OX1R antag-2 = OX1R (HCRTR1) antagonists, primary screen, fluorescence, CHO/OX1R cells, Fluo-8 calcium, orexin A; Fluo-8 calcium fluorescence; inhibition, % at 5 µM; 0.43% of 330,000 active; AID 434989, 2010;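 active = inhibition above its plate's threshold, mean inhibition of all tested compounds on the plate plus 3 SD, cut at about 37% in these data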;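 note: 0% = orexin A challenge wells and 100% = SB-334867-A antagonist wells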
GalR3 antag = GalR3 antagonists in HEK293 cells, primary screen, cell-based, fluorescence readout; Galanin receptor type 3 (Homo sapiens), O60755; 0.44% of 360,000 active; HEK293 GalR3-CNG cAMP membrane potential fluorescence; galR3 body fused to GalR1 C-terminus; AID 651719, 2012; inhibition, % at 3 µM;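 active = inhibition above the screen-wide average plus 3 SD, cut at about 13% in these data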;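 note: forskolin and galanin both at EC90 stimulate the cells; cAMP rise reported by CNG channel membrane potential dye signal; 0% = forskolin plus galanin with DMSO and 100% = forskolin alone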
Target sequence (O60755 1-299 limits assumed): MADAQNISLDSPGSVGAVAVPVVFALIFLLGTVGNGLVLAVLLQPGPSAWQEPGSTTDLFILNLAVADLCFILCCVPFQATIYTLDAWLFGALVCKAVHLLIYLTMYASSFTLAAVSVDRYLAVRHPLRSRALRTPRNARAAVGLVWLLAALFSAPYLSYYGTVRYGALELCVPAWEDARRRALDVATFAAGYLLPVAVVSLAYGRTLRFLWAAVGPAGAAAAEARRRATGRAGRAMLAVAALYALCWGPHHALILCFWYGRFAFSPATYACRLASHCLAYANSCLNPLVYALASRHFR
TAAR1 antag = human TAAR1 antagonists, primary screen, Fluo-8 calcium fluorescence, CHO RD-HGA16 cells | Trace amine-associated receptor 1 (Homo sapiens), Q96RJ0 | antagonist | inhibition, % at 3 µM | 1.5% of 360,000 active | AID 624466, 2012;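 active = inhibition above a per-plate cutoff, the mean inhibition of test compounds on that plate plus 3 SD, cut at about 49% in these data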;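 note: 0% = DMSO plus EC80 beta-PEA response and 100% = DMSO alone without agonist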
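Material: CHO RD-HGA16 cells bearing hTAAR1; compound dosing: one-point dosing, 3 µM nominal final; schedule: dye loading 75 min at 37 °C, then 30 min room temperature; measured by: calcium fluorescence with Fluo-8; control set: vehicle and agonist controls; replication: n of 1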
An asterisk follows results filed as active.

How did CC(C)=CCc1c(O)cc2c(c1O)C(=O)CC(c1ccc(O)cc1)O2 (stereo unspecified) do in these assays?
TAAR1 ag: 42*; CHO parental Ca: 23; OX1R antag-1: -3; OX1R antag-2: 10; GalR3 antag: -8; TAAR1 antag: 19

Results for CCCCn1c(=O)c(C(=O)Nc2ccccc2S(N)(=O)=O)c(O)c2ccccc21 ?
TAAR1 ag: 4; CHO parental Ca: -21; OX1R antag-1: 35*; OX1R antag-2: -11; GalR3 antag: -6; TAAR1 antag: -13

How did Cc1cccc(-n2c(O)c(/C=N/NC(=O)c3ccncc3)c(=O)[nH]c2=O)c1 do in these assays?
TAAR1 ag: 0; CHO parental Ca: -2; OX1R antag-1: 1; OX1R antag-2: -15; GalR3 antag: 0; TAAR1 antag: 3

Results for C[n+]1c2ccccc2nc2ccc(NCCO)cc21 ?
TAAR1 ag: 2; CHO parental Ca: -5; OX1R antag-1: 86*; OX1R antag-2: -17; GalR3 antag: -9; TAAR1 antag: -4

How did COc1ccc(C(=O)C2CN(C)CC2c2ccc(Cl)cc2)cc1 (stereo unspecified) do in these assays?
TAAR1 ag: 12; CHO parental Ca: -21; OX1R antag-1: 12; OX1R antag-2: -26; GalR3 antag: -6; TAAR1 antag: -7

Results for COC(=O)Nc1nc2ccccc2[nH]1 ?
TAAR1 ag: 1; GalR3 antag: -8; TAAR1 antag: 4

What do the screens show for `COC1CCCCC1NCCc1ccccc1` (stereo unspecified)?
TAAR1 ag: 38*; CHO parental Ca: -18; OX1R antag-1: 23; OX1R antag-2: -21; GalR3 antag: -4; TAAR1 antag: -22

How did Cc1cccn2c(=O)c3c(nc12)N1CCc2ccccc2C1C1(C3)C(=O)NC(=O)N(C)C1=O (stereo unspecified) do in these assays?
TAAR1 ag: 22; CHO parental Ca: -21; OX1R antag-1: 6; OX1R antag-2: -14; GalR3 antag: -4; TAAR1 antag: 43

Results for CC(=O)OC1CC(OC2C(O)CC(OC3C(O)CC(OC4CCC5(C)C(CCC6C5CC(O)C5(C)C(C7=CC(=O)OC7)CCC65O)C4)OC3C)OC2C)OC(C)C1OC1OC(CO)C(O)C(O)C1O (stereo unspecified) ?
TAAR1 ag: 0; GalR3 antag: 12; TAAR1 antag: -10

How did CN1/C(=C\C=C\C2=[N+](C)c3ccc4ccccc4c3C2(C)C)C(C)(C)c2ccccc21 do in these assays?
CHO parental Ca: 97*; OX1R antag-1: -4; OX1R antag-2: 103*

What do the screens show for `CCN1/C(=C/C=C/C2=[N+](CC)c3ccccc3C2(C)C)C(C)(C)c2ccccc21`?
TAAR1 ag: 263*; GalR3 antag: -21; TAAR1 antag: 106*

Results for O=c1[nH]c(O)c(/C=C2/C=CC(c3cc(Cl)ccc3Cl)=N2)c(=O)[nH]1 ?
TAAR1 ag: 7; CHO parental Ca: 6; OX1R antag-1: 7; OX1R antag-2: 11; GalR3 antag: -2; TAAR1 antag: -5

Results for CC(C)=CCN1CC[C@@]2(C)c3cc(O)ccc3C[C@@H]1C2C (stereo partly specified) ?
TAAR1 ag: 0; CHO parental Ca: -3; OX1R antag-1: 1; OX1R antag-2: -2; GalR3 antag: -3; TAAR1 antag: -3

How did COc1cccc(CNCCc2ccc3c(c2)OCO3)c1OC do in these assays?
TAAR1 ag: 8; CHO parental Ca: -13; OX1R antag-1: -1; OX1R antag-2: -28; GalR3 antag: -12; TAAR1 antag: 8

How did O=C1NCN(c2ccccc2)C12CCN(C(c1cc3ccccc3o1)c1nnnn1Cc1ccccc1)CC2 (stereo unspecified) do in these assays?
TAAR1 ag: 2; GalR3 antag: -7; TAAR1 antag: 39

How did NC(N)=N/N=C/c1ccc(N(c2ccccc2)c2ccccc2)cc1 do in these assays?
TAAR1 ag: 77*; CHO parental Ca: 25; OX1R antag-1: 13; OX1R antag-2: 29; GalR3 antag: -10; TAAR1 antag: 12

What do the screens show for `O=C(Cn1c(=S)[nH]c2ccccc2c1=O)N1CCC2(CC1)OCCO2`?
TAAR1 ag: 3; CHO parental Ca: -3; OX1R antag-1: 8; OX1R antag-2: -2; GalR3 antag: -4; TAAR1 antag: -4

How did CCOC(=O)C1(c2ccccc2)CCN(CCC(=O)Nc2cccc(Br)c2)CC1 do in these assays?
TAAR1 ag: 17; GalR3 antag: -6; TAAR1 antag: 50*

How did CCCC[C@@H](C)C[C@@H](C)C(=O)N(C)[C@@H](CC(C)C)C(=O)N[C@H](C(=O)N(C)[C@H](C(=O)N1C[C@@H](O)C[C@H]1C(=O)N1C(=O)C=C[C@@H]1C)C(C)C)C(C)OC(C)=O (stereo partly specified) do in these assays?
CHO parental Ca: -24; OX1R antag-1: 52*; OX1R antag-2: -22

How did Cc1ccc(C(=O)N[C@@H](C)CN2C3=NC[C@H](Cc4ccccc4)N3C[C@H]2Cc2ccc(O)cc2)cc1Br do in these assays?
CHO parental Ca: 42*; OX1R antag-1: 16; OX1R antag-2: 47*

What do the screens show for `O=C(O)CC1OCC=C2CN3CCC45C6=CC(=O)C(=O)C([N+](=O)[O-])=C6NC4C1C2CC35` (stereo unspecified)?
CHO parental Ca: 6; OX1R antag-1: 38*; OX1R antag-2: -17

What do the screens show for `O=C1NC(=O)C(=Cc2ccc(-c3ccc(S(=O)(=O)N4CCOCC4)cc3)o2)C(=O)N1`?
TAAR1 ag: 8; CHO parental Ca: 4; OX1R antag-1: 31; OX1R antag-2: -8; GalR3 antag: -3; TAAR1 antag: -2

What do the screens show for `CCOc1cc2c(cc1OCC)-n1cccc1C(c1cccc(F)c1F)NC2` (stereo unspecified)?
TAAR1 ag: 3; CHO parental Ca: -28; OX1R antag-1: 14; OX1R antag-2: -32; GalR3 antag: -12; TAAR1 antag: -10

How did CCC(C)(C)n1nnnc1C(c1cccs1)N1CC=C(c2ccc(F)cc2)CC1 (stereo unspecified) do in these assays?
TAAR1 ag: 10; CHO parental Ca: 46*; OX1R antag-1: 20; OX1R antag-2: -2; GalR3 antag: -12; TAAR1 antag: 25

What do the screens show for `O=S(=O)(NC1CCCCC1)OCC(Cl)(Cl)Cl`?
TAAR1 ag: 0; CHO parental Ca: -11; OX1R antag-1: 4; OX1R antag-2: -1; GalR3 antag: -3; TAAR1 antag: 10
